Results from ChEMBL document CHEMBL1145787, “Synthesis and structure-activity relationship of N-substituted 4-arylsulfonylpiperidine-4-hydroxamic acids as novel, orally active matrix metalloproteinase inhibitors for the treatment of osteoarthritis” (J Med Chem, 2003).

Key:
[1] = Maximum plasma concentration of compound was determined in dog at 25 mg/kg orally; assay type: ADME, organism-based, Canis lupus familiaris; set-up: dose 25 mg/kg, route oral; conditions: po
Outline: (§1)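 Single oral dose of 25 mg/kg in Sprague–Dawley rats, New Zealand rabbits, Beagle dogs and Cynomolgus monkeys. Mean plasma pharmacokinetics; Cmax is the maximum plasma concentration and Tmax is the time of peak concentration.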

[2] = Maximum plasma concentration of compound was determined in monkey at 25 mg/kg orally; assay type: ADME, organism-based; set-up: dose 25 mg/kg, route oral; conditions: simiiformes, po; outline: as §1
[3] = Maximum plasma concentration of compound was determined in rabbit at 25 mg/kg orally; assay type: ADME, organism-based, Oryctolagus cuniculus; set-up: dose 25 mg/kg, route oral; conditions: po; outline: as §1
[4] = Maximum plasma concentration of compound was determined in rat at 25 mg/kg orally; assay type: ADME, organism-based; set-up: dose 25 mg/kg, route oral; conditions: po; outline: as §1
[5] = Total clearance of compound was determined in rabbit at 5 mg/kg intravenously admn.; assay type: ADME, organism-based, Oryctolagus cuniculus; set-up: dose 5 mg/kg, route intravenous; conditions: in vivo, iv, read-out: CLT
Outline: (§2)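 Single iv dose of 5 mg/kg in Sprague–Dawley rats, New Zealand rabbits, Beagle dogs and Cynomolgus monkeys. Mean plasma pharmacokinetics: C0 is the concentration at T=0, Vdss the volume of distribution at steady state, and CLT the total clearance.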

[6] = Total clearance of compound was determined in rat at 5 mg/kg intravenously admn.; assay type: ADME, organism-based; set-up: dose 5 mg/kg, route intravenous; conditions: in vivo, iv, read-out: CLT; outline: as §2
[7] = Total clearance of compound was determined in monkey at 5 mg/kg intravenously admn.; assay type: ADME, organism-based; set-up: dose 5 mg/kg, route intravenous; conditions: simiiformes, in vivo, iv, read-out: CLT; outline: as §2
[8] = Peak concentration of compound at Time = 0 was determined in monkey at 5 mg/kg intravenously admn.; assay type: ADME, organism-based; set-up: dose 5 mg/kg, route intravenous; conditions: simiiformes, in vivo, iv; outline: as §2
[9] = Peak concentration of compound at Time = 0 was determined in rabbit at 5 mg/kg intravenously admn.; assay type: ADME, organism-based, Oryctolagus cuniculus; set-up: dose 5 mg/kg, route intravenous; conditions: in vivo, iv; outline: as §2
[10] = Peak concentration of compound at Time = 0 was determined in rat at 5 mg/kg intravenously admn.; assay type: ADME, organism-based; set-up: dose 5 mg/kg, route intravenous; conditions: in vivo, iv; outline: as §2
[11] = Area under concentration-time curve of compound was determined in dog at 25 mg/kg orally; assay type: ADME, organism-based, Canis lupus familiaris; set-up: dose 25 mg/kg, route oral; conditions: in vivo, po
Outline: (§3)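 Single-dose PK in Sprague–Dawley rats, New Zealand rabbits, Beagle dogs and cynomolgus monkeys. Dosing was 25 mg/kg oral or 5 mg/kg iv. Plasma concentration–time profiles gave the apparent elimination half-life (T1/2) and the area under the concentration–time curve (AUC). Parameters are reported as means.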

[12] = Area under concentration-time curve of compound was determined in monkey at 25 mg/kg orally; assay type: ADME, organism-based; set-up: dose 25 mg/kg, route oral; conditions: simiiformes, in vivo, po; outline: as §3
[13] = Area under concentration-time curve of compound was determined in rabbit at 25 mg/kg orally; assay type: ADME, organism-based, Oryctolagus cuniculus; set-up: dose 25 mg/kg, route oral; conditions: in vivo, po; outline: as §3
[14] = Area under concentration-time curve of compound was determined in rat at 25 mg/kg orally; assay type: ADME, organism-based; set-up: dose 25 mg/kg, route oral; conditions: in vivo, po; outline: as §3
[15] = Area under concentration-time curve of compound was determined in dog at 5 mg/kg intravenously admn.; assay type: ADME, organism-based, Canis lupus familiaris; set-up: dose 5 mg/kg, route intravenous; conditions: in vivo, iv, read-out: AUC 0; outline: as §3
[16] = Area under concentration-time curve of compound was determined in monkey at 5 mg/kg intravenously admn.; assay type: ADME, organism-based; set-up: dose 5 mg/kg, route intravenous; conditions: simiiformes, in vivo, iv, read-out: AUC 0; outline: as §3
[17] = Area under concentration-time curve of compound was determined in rabbit at 5 mg/kg intravenously admn.; assay type: ADME, organism-based, Oryctolagus cuniculus; set-up: dose 5 mg/kg, route intravenous; conditions: in vivo, iv, read-out: AUC 0; outline: as §3
[18] = Area under concentration-time curve of compound was determined in rat at 5 mg/kg intravenously admn.; assay type: ADME, organism-based; set-up: dose 5 mg/kg, route intravenous; conditions: in vivo, iv, read-out: AUC 0; outline: as §3
[19] = Peak concentration of compound at Time = 0 was determined in dog at 5 mg/kg intravenously admn.; assay type: ADME, organism-based, Canis lupus familiaris; set-up: dose 5 mg/kg, route intravenous; conditions: in vivo, iv; outline: as §2
[20] = Volume of distribution at steady state of compound was determined in dog at 5 mg/kg intravenously admn.; assay type: ADME, organism-based, Canis lupus familiaris; set-up: dose 5 mg/kg, route intravenous; conditions: in vivo, iv, read-out: Vdss; outline: as §2
[21] = Volume of distribution at steady state of compound was determined in monkey at 5 mg/kg intravenously admn.; assay type: ADME, organism-based; set-up: dose 5 mg/kg, route intravenous; conditions: simiiformes, in vivo, iv, read-out: Vdss; outline: as §2
[22] = Volume of distribution at steady state of compound was determined in rabbit at 5 mg/kg intravenously admn.; assay type: ADME, organism-based, Oryctolagus cuniculus; set-up: dose 5 mg/kg, route intravenous; conditions: in vivo, iv, read-out: Vdss; outline: as §2
[23] = Volume of distribution at steady state of compound was determined in rat at 5 mg/kg intravenously admn.; assay type: ADME, organism-based; set-up: dose 5 mg/kg, route intravenous; conditions: in vivo, iv, read-out: Vdss; outline: as §2
[24] = Oral bioavailability of compound was determined in dog at 25 mg/kg orally; assay type: ADME, organism-based, Canis lupus familiaris; conditions: in vivo, read-out: Bioavailabiility
Oryctolagus cuniculus [25] = assay: Effect of compound on cartilage in surgically induced osteoarthritis (OA) model in rabbit at 15 mg/kg, value are relative to activity of RS-130830 (7.9+/-1.5) at 25 mg/kg; assay type: ADME, organism-based, Cartilage tissue; conditions: in vivo
Outline: (§4)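 Rabbits had anterior cruciate ligament transection plus meniscectomy in one knee, with sham surgery on the contralateral knee. From day 10 after surgery, groups of 12 were dosed once daily by oral gavage with vehicle, test compound or the RS-130830 reference for 4 weeks. Knee joints were then collected and scored for gross pathological changes by blinded investigators.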

Oryctolagus cuniculus [26] = assay: Effect of compound on cartilage in surgically induced osteoarthritis (OA) model in rabbit at 25 mg/kg, value are relative to activity of RS-130830 (7.9+/-1.5) at 25 mg/kg; assay type: ADME, organism-based, Cartilage tissue; conditions: in vivo; outline: as §4

Work on O=C(NO)C1(S(=O)(=O)c2ccc(Oc3ccc(Cl)cc3)cc2)CCN(Cc2ccccc2)CC1 yielded a Cmax [1] of 96.3 µg/mL, a Cmax [2] of 50.3 µg/mL and a Cmax [3] of 22700 ng/mL. The Cmax [4] was 75.2 µg/mL, the clearance [5] was 0.1 mL/min/kg and the clearance [6] was 0.3 mL/min/kg. For the same compound, the clearance [7] was 0.1 mL/min/kg, the C0 [8] was 162 µg/mL and the C0 [9] was 126 µg/mL. It also gave a C0 [10] of 329 µg/mL, an AUC [11] of 1810 µg·h/mL and an AUC [12] of 1410 µg·h/mL. The AUC [13] was 363 µg·h/mL, the AUC [14] was 899 µg·h/mL and the AUC [15] was 786 µg·h/mL. For the same compound, the AUC [16] was 1510 µg·h/mL, the AUC [17] was 640 µg·h/mL and the AUC [18] was 327 µg·h/mL. It also gave a C0 [19] of 82 µg/mL, a Vd [20] of 0.1 L/kg and a Vd [21] of 0.2 L/kg. For the same compound, the Vd [22] was 0.1 L/kg, the Vd [23] was 0.1 L/kg and the bioavailability [24] was 47%. For the same compound, the “Average gross pathology scores+/- SE” value (Oryctolagus cuniculus [25]) was 9.7 and the “Average gross pathology scores+/- SE” value (Oryctolagus cuniculus [26]) was 6.8.
